Laboratory results reported in ChEMBL document CHEMBL1141149, “Novel fluorinated prodrugs for activation by carboxypeptidase G2 showing good in vivo antitumor activity in gene-directed enzyme prodrug therapy” (J Med Chem, 2005).

Experiments:
[1] = Chemical half life period as substrates of CPG2 was determined; assay type: ADME
Summary of the method: (§1)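 Compounds diluted from 10 mM DMSO stocks to 100 μM final in CPG2 assay buffer (100 mM Tris-HCl pH 7.3, 260 μM ZnCl2), no enzyme. Remaining parent measured over time by repeat isocratic reverse-phase HPLC injections (10 mM ammonium acetate pH 5.0/methanol), UV at λmax. Half-life from one-phase exponential decay fit (max 1, min 0).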

[2] = Cytotoxicity aganist MDA MB361 cell line MDA MB 361 expressing stCPG2(Q)3 done for 1 hr with compound dissolved in DMSO; assay type: functional, cell-based; conditions: Homo sapiens, MDA-MB-361, 1 h
Summary of the method: (§2)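 Stably transfected MDA MB 361 lines (β-gal, cytoplasmic CPG2, or surface-tethered stCPG2(Q)3) in DMEM/10% FBS, confluent 6-well monolayers. Prodrug series 1 h, then equal concentration fresh solution added, 20 h more. Cells reseeded 2×10^3/well, grown 5 days; SRB staining, A540. IC50 by four-parameter logistic fit of % control growth.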

[3] = target: T1, Carboxypeptidase G2 (Pseudomonas aeruginosa (strain ATCC 15692 / PAO1 / 1C / PRS 101 / LMG12228)) (UniProt Q9I056); experiment: Kcat against carboxypeptidase G2 in inhibitory kinetic assay
T1 sequence (whole entry): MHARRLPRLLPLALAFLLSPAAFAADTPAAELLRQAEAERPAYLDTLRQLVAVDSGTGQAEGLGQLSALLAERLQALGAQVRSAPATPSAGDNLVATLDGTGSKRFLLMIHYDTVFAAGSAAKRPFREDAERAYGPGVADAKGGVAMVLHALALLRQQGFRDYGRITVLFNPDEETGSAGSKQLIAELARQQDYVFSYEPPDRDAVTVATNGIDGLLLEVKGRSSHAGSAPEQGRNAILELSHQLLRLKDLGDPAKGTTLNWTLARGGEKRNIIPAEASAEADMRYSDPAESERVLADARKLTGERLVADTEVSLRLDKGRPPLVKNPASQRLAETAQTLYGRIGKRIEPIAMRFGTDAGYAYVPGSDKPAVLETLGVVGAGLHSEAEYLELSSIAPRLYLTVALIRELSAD
Summary of the method: (§3)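 Prodrug 0.2–50 μM (25 concentrations) in CPG2 assay buffer (100 mM Tris-HCl pH 7.3, 260 μM ZnCl2) at 37 °C, ±50 mU CPG2. Absorbance change at wavelength of maximal prodrug/drug difference followed 1 min, non-enzymic change subtracted, converted to substrate loss. Km and kcat from Michaelis–Menten nonlinear fit.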

[4] = Cytotoxicity against MDA MB361 cell line MDA MB 361 expressing beta-galactosidase done for 1 h with compound dissolved in DMSO; assay type: functional, cell-based; conditions: Homo sapiens, MDA-MB-361, 1 h; summary of the method: as §2
[5] = Cytotoxicity aganist MDA MB361 cell line MDA MB 361 expressing carboxypeptidase G2 done for 1 hr with compound dissolved in DMSO; assay type: functional, cell-based; conditions: Homo sapiens, MDA-MB-361, 1 h; summary of the method: as §2
[6] = Ratio of IC50 of LacZ cell line to stCPG2(Q)3-expressing cell line; assay type: functional, Homo sapiens
Summary of the method: (§4)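 Selectivity ratio: IC50 in β-gal (LacZ) control MDA MB 361 cells divided by IC50 in CPG2- or stCPG2(Q)3-expressing cells, both from 1 h + 20 h exposure, 5-day regrowth SRB assay.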

[7] = Ratio of IC50 of LacZ cell line to CPG2-expressing cell line; assay type: functional, Homo sapiens; summary of the method: as §4
[8] = Half life period was determined; assay type: ADME; conditions: rat; summary of the method: as §1
[9] = compound: O=C(O)CC[C@H](NC(=O)c1cc(F)c(N(CCBr)CCBr)c(F)c1)C(=O)O; experiment: (§5) Km against carboxypeptidase G2 in inhibitory kinetic assay; conditions: Pseudomonas; summary of the method: as §3
[10] = compound: O=C(O)CC[C@H](NC(=O)c1cc(F)c(N(CCI)CCI)c(F)c1F)C(=O)O; experiment: as §5; conditions: Pseudomonas; summary of the method: as §3
[11] = compound: O=C(O)CC[C@H](NC(=O)c1cc(F)c(N(CCI)CCI)c(F)c1)C(=O)O; experiment: as §5; conditions: Pseudomonas; summary of the method: as §3
[12] = compound: O=C(O)CC[C@H](NC(=O)c1cc(F)c(N(CCBr)CCBr)c(F)c1F)C(=O)O; experiment: as §5; conditions: Pseudomonas; summary of the method: as §3
[13] = compound: CS(=O)(=O)OCCN(CCCl)c1ccc(C(=O)N[C@@H](CCC(=O)O)C(=O)O)cc1; experiment: as §5; conditions: Pseudomonas; summary of the method: as §3
[14] = compound: O=C(O)CC[C@H](NC(=O)c1cc(F)c(N(CCCl)CCCl)c(F)c1)C(=O)O; experiment: as §5; conditions: Pseudomonas; summary of the method: as §3
[15] = compound: O=C(O)CC[C@H](NC(=O)c1cc(F)c(N(CCCl)CCCl)c(F)c1F)C(=O)O; experiment: as §5; conditions: Pseudomonas; summary of the method: as §3

O=C(O)CC[C@H](NC(=O)c1c(F)c(F)c(N(CCI)CCI)c(F)c1F)C(=O)O
half-life [1]: 2 h | IC50 [2]: > 4000 µM | K cat [3]: 0 1/S | IC50 [4]: > 4000 µM | IC50 [5]: > 4000 µM

CS(=O)(=O)OCCN(CCCl)c1ccc(C(=O)N[C@@H](CCC(=O)O)C(=O)O)cc1
IC50 [2]: 165 µM | K cat [3]: 583 1/S | IC50 [4]: 3130 µM | IC50 [5]: 1880 µM | Differential [6]: 19

O=C(O)CC[C@H](NC(=O)c1cc(F)c(N(CCCl)CCCl)c(F)c1F)C(=O)O
half-life [1]: 21.7 h | IC50 [2]: 46 µM | Differential [7]: >55 | K cat [3]: 1150 1/S | IC50 [4]: > 4000 µM | IC50 [5]: 73 µM | half-life [8]: 6 h | Differential [6]: >87

O=C(O)CC[C@H](NC(=O)c1c(F)c(F)c(N(CCCl)CCCl)c(F)c1F)C(=O)O
half-life [1]: 82.3 h | IC50 [2]: > 4000 µM | K cat [3]: 0 1/S | IC50 [4]: > 4000 µM | IC50 [5]: > 4000 µM

O=C(O)CC[C@H](NC(=O)c1cc(F)c(N(CCCl)CCCl)c(F)c1)C(=O)O
half-life [1]: 4.9 h | IC50 [2]: 26 µM | Differential [7]: >95 | K cat [3]: 732 1/S | IC50 [4]: > 4000 µM | IC50 [5]: 42 µM | half-life [8]: 1.5 h | Differential [6]: >150

CS(=O)(=O)OCCN(CCCl)c1ccc(C(=O)O)cc1
half-life [1]: 0.5 h

O=C(O)CC[C@H](NC(=O)c1cc(F)c(N(CCBr)CCBr)c(F)c1F)C(=O)O
half-life [1]: 0.382 h | IC50 [2]: 50 µM | Differential [7]: >49 | K cat [3]: 825 1/S | IC50 [4]: > 4000 µM | IC50 [5]: 82 µM | half-life [8]: 0.15 h | Differential [6]: >80

O=C(O)CC[C@H](NC(=O)c1cc(F)c(N(CCBr)CCBr)c(F)c1)C(=O)O
half-life [1]: 0.0917 h | IC50 [2]: 14 µM | Differential [7]: >75 | K cat [3]: 827 1/S | IC50 [4]: > 4000 µM | IC50 [5]: 53 µM | half-life [8]: < 0.0833 h | Differential [6]: >280

O=C(O)CC[C@H](NC(=O)c1cc(F)c(N(CCI)CCI)c(F)c1)C(=O)O
half-life [1]: 0.15 h | IC50 [2]: 26 µM | Differential [7]: 86 | K cat [3]: 1150 1/S | IC50 [4]: 3300 µM | IC50 [5]: 39 µM | half-life [8]: < 0.0833 h | Differential [6]: 127

O=C(O)CC[C@H](NC(=O)c1cc(F)c(N(CCI)CCI)c(F)c1F)C(=O)O
half-life [1]: 0.622 h | IC50 [2]: 173 µM | Differential [7]: >6 | K cat [3]: 220 1/S | IC50 [4]: > 4000 µM | IC50 [5]: 671 µM | half-life [8]: 6 h | Differential [6]: >23

B1: Carboxypeptidase G2 (Pseudomonas aeruginosa (strain ATCC 15692 / PAO1 / 1C / PRS 101 / LMG12228)), Q9I056 (protein)
chain: MHARRLPRLLPLALAFLLSPAAFAADTPAAELLRQAEAERPAYLDTLRQLVAVDSGTGQAEGLGQLSALLAERLQALGAQVRSAPATPSAGDNLVATLDGTGSKRFLLMIHYDTVFAAGSAAKRPFREDAERAYGPGVADAKGGVAMVLHALALLRQQGFRDYGRITVLFNPDEETGSAGSKQLIAELARQQDYVFSYEPPDRDAVTVATNGIDGLLLEVKGRSSHAGSAPEQGRNAILELSHQLLRLKDLGDPAKGTTLNWTLARGGEKRNIIPAEASAEADMRYSDPAESERVLADARKLTGERLVADTEVSLRLDKGRPPLVKNPASQRLAETAQTLYGRIGKRIEPIAMRFGTDAGYAYVPGSDKPAVLETLGVVGAGLHSEAEYLELSSIAPRLYLTVALIRELSAD
Km [9]: 1.18 µM | Km [10]: 2.8 µM | Km [11]: 1.74 µM | Km [12]: 1.1 µM | Km [13]: 3.4 µM | Km [14]: 1.71 µM | Km [15]: 2.6 µM
